Experimental data taken from ChEMBL document CHEMBL5696442, “Discovery of type II inhibitors of TGFβ-activated kinase 1 (TAK1) and mitogen-activated protein kinase kinase kinase kinase 2 (MAP4K2)” (J Med Chem, 2015).
The source made the active and inactive calls. The rule behind the calls is not given here.

What was measured:
[1] = molecular target: Cyclin-dependent kinase 5 (Homo sapiens) (UniProt Q00535); assay: Inhibition of CDK5 Lys2 labeling site harbouring NVLHRDLKPQNLLINR in human Huh-7 cell lysate at 1 uM by KiNativ Profiling analysis relative to control; type: subcellular
[2] = molecular target: DNA-PK/Ku70/Ku85 (Homo sapiens) (UniProt P78527+P12956+P13010); assay: Inhibition of DNAPK ATP labeling site harbouring KGGSWIQEINVAEKNWYPR in human Huh-7 cell lysate at 1 uM by KiNativ Profiling analysis relative to control; type: subcellular
[3] = molecular target: T1, Serine/threonine-protein kinase Sgk3 (Homo sapiens) (UniProt Q96BR1); assay: Inhibition of SGK3 Lys2 labeling site in human Huh-7 cell lysate at 1 uM by KiNativ Profiling analysis relative to control; type: subcellular
T1 sequence (whole entry): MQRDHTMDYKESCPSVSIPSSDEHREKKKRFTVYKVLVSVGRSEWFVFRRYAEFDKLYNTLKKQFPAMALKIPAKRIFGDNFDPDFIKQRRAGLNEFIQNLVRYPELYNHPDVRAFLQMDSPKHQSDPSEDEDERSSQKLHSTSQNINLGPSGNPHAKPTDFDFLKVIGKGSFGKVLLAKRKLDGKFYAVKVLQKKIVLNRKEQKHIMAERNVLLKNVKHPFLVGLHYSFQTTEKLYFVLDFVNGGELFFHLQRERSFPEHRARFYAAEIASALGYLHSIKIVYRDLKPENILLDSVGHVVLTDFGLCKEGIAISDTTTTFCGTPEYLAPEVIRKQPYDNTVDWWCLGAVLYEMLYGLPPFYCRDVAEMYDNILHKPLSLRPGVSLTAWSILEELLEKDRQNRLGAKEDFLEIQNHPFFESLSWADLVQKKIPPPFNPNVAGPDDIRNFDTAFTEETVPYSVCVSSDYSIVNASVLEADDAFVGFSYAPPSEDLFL

[4] = molecular target: Cyclin-dependent kinase 1 (Homo sapiens) (UniProt P06493); assay: Inhibition of CDC2 Lys2 labeling site harbouring DLKPQNLLIDDKGTIK in human A-375 cells at 5 uM by KiNativ Profiling analysis relative to control; type: cell-based
[5] = molecular target: Ribosomal protein S6 kinase alpha-1 (Homo sapiens) (UniProt Q15418); assay: Inhibition of RSK1 domain1 Lys2 labeling site harbouring DLKPENILLDEEGHIKLTDFGLSK in human A-375 cells at 5 uM by KiNativ Profiling analysis relative to control; type: cell-based
How it was run: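 Live A375 melanoma cells treated with compound at 5 or 0.5 μM, then lysed. Lysate kinases were labeled with a lysine-reactive ATP or ADP-biotin probe. Inhibition was read as protection of labeling sites from the probe.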

[6] = molecular target: T2, Serine/threonine-protein kinase TAO1 (Homo sapiens) (UniProt Q7L7X3); assay: Inhibition of TAO1 Lys2 labeling site in human A-375 cells at 5 uM by KiNativ Profiling analysis relative to control; type: cell-based
T2 sequence (whole entry): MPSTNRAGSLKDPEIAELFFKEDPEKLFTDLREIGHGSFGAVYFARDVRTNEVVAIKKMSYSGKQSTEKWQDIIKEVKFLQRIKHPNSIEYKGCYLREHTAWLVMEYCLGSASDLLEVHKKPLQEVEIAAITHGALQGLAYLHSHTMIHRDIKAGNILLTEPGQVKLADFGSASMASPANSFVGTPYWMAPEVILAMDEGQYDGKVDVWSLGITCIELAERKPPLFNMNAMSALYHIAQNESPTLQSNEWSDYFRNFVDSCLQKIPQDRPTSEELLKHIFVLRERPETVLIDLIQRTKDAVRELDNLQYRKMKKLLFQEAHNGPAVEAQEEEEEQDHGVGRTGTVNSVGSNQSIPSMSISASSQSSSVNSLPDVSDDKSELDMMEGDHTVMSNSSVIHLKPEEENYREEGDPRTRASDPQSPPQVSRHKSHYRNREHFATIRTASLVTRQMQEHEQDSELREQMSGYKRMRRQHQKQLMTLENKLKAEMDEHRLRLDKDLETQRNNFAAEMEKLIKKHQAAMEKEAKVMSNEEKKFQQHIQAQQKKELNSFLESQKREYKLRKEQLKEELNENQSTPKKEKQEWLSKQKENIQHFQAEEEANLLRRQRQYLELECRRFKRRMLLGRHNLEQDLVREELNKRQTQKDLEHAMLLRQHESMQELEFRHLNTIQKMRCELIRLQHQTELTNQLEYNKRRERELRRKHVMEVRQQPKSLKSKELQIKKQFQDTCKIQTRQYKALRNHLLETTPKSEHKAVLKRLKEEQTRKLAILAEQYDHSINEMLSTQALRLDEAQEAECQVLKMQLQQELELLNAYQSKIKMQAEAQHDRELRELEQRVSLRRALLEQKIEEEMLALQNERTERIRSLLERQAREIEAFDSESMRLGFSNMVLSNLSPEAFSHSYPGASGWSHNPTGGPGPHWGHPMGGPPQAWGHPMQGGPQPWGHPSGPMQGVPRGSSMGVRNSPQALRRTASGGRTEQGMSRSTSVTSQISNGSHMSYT

[7] = molecular target: Wee1-like protein kinase (Homo sapiens) (UniProt P30291); assay: Inhibition of Wee1 Lys2 labeling site in human A-375 cells at 5 uM by KiNativ Profiling analysis relative to control; type: cell-based
[8] = molecular target: Serine/threonine-protein kinase VRK2 (Homo sapiens) (UniProt Q86Y07); assay: Inhibition of VRK2 Lys2 labeling site in human A-375 cells at 0.5 uM by KiNativ Profiling analysis relative to control; type: cell-based
[9] = molecular target: 3-phosphoinositide-dependent protein kinase 1 (Homo sapiens) (UniProt O15530); assay: Inhibition of PDPK1 (unknown origin) at 1 uM by Ambit Kinomescan binding assay relative to control; values are per cent of control
[10] = molecular target: Non-receptor tyrosine-protein kinase TYK2 (Homo sapiens) (UniProt P29597); assay: Inhibition of TYK2 domain2 ACT labeling site in human A-375 cells at 5 uM by KiNativ Profiling analysis relative to control; type: cell-based
[11] = molecular target: T3, Aurora kinase A (Homo sapiens) (UniProt O14965); assay: Inhibition of AurA K2 labeling site harbouring VIHRDIKPENLLLGSAGELK in human Huh-7 cells at 10 uM by KiNativ Profiling analysis relative to control; type: cell-based
T3 sequence (whole entry): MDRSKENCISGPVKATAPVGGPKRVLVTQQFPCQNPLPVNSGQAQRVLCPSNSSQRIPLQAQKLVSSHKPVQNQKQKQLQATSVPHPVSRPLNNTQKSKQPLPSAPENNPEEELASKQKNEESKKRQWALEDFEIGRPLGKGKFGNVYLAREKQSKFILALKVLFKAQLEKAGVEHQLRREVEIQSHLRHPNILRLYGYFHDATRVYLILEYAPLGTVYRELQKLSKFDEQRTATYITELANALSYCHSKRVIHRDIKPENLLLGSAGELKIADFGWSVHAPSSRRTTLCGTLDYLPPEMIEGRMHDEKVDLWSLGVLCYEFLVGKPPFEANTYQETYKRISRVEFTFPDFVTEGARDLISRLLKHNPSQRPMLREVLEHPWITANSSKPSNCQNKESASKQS

Cyclin-dependent kinase 5 (Homo sapiens), sequence (Q00535 whole entry, looked up): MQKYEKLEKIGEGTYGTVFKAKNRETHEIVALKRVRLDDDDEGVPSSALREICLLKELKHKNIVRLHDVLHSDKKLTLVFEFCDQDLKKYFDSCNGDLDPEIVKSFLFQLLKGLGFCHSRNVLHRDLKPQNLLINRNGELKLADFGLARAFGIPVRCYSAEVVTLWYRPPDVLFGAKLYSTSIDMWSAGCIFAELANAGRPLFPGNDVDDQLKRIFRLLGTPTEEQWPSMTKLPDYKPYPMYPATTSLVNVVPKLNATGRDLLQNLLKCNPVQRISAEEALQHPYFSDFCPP
Non-receptor tyrosine-protein kinase TYK2 (Homo sapiens), sequence (P29597 whole entry, the tested form may be a part): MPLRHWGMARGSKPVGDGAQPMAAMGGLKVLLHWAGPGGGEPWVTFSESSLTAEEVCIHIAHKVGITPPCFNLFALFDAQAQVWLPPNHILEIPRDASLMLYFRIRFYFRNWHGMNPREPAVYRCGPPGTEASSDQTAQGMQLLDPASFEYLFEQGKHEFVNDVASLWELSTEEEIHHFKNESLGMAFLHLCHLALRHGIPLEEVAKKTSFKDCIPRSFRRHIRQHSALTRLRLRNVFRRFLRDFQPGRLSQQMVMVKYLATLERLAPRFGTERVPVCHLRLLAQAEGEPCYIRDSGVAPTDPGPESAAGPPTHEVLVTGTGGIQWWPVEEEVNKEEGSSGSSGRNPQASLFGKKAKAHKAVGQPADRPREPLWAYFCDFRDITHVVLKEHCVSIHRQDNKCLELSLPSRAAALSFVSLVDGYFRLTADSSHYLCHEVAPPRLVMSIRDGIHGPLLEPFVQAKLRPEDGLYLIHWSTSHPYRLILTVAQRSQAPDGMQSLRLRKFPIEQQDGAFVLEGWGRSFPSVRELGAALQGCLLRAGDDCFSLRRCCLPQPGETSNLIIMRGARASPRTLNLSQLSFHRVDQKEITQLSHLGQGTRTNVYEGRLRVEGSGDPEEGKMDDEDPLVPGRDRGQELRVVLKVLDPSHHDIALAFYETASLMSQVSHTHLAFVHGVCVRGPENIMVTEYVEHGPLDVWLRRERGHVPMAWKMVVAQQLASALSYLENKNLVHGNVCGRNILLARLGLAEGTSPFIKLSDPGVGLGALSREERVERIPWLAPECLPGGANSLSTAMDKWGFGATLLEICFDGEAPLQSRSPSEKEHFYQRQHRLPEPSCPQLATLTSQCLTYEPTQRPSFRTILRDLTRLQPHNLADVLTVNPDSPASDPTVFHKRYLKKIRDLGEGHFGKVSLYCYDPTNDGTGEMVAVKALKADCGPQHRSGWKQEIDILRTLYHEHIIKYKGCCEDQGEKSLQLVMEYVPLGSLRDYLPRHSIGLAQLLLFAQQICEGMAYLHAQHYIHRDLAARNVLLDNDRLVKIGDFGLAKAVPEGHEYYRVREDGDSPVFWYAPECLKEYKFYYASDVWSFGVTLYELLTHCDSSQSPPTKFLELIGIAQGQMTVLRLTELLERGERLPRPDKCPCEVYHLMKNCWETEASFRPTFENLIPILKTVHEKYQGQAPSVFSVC
Serine/threonine-protein kinase VRK2 (Homo sapiens), sequence (Q86Y07 whole entry): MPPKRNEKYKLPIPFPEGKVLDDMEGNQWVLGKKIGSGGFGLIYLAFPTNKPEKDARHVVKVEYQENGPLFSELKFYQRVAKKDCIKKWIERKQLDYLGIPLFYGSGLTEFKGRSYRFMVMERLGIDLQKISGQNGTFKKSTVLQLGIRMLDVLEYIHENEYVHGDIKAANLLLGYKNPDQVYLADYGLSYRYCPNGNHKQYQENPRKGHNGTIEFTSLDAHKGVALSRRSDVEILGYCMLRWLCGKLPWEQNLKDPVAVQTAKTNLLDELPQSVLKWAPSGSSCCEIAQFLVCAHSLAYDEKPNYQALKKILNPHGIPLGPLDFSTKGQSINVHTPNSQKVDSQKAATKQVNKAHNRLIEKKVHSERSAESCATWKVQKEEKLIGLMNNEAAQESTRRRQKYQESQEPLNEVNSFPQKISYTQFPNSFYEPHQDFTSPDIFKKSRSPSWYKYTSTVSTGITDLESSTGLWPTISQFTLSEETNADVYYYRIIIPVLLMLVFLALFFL
Wee1-like protein kinase (Homo sapiens), sequence (P30291 whole entry, looked up): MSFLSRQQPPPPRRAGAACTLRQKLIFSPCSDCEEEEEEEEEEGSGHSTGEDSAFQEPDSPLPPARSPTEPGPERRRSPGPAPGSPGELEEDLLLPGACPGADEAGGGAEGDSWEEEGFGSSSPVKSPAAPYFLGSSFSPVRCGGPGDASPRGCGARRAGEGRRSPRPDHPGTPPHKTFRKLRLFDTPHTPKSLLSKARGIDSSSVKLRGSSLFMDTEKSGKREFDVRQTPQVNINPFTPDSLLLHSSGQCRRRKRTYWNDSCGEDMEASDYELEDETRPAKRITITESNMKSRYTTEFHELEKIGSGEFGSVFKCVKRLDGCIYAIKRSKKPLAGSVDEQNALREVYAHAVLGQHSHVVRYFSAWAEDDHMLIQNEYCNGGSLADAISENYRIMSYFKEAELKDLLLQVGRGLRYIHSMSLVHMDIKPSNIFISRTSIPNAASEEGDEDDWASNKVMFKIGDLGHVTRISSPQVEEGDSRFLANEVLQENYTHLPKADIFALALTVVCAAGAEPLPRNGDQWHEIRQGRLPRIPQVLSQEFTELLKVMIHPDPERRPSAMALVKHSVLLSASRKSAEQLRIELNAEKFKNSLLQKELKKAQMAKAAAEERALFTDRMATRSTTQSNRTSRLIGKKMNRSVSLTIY
Cyclin-dependent kinase 1 (Homo sapiens), sequence (P06493 whole entry, looked up, the tested form may be a part): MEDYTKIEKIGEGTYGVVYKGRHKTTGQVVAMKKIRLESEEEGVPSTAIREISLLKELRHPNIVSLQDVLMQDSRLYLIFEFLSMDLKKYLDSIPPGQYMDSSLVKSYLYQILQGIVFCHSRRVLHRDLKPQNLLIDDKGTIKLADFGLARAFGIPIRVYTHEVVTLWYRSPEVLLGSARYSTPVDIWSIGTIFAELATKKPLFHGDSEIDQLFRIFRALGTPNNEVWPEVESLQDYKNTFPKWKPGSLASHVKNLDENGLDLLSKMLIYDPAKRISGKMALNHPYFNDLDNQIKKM
3-phosphoinositide-dependent protein kinase 1 (Homo sapiens), sequence (O15530 whole entry, the tested form may be a part): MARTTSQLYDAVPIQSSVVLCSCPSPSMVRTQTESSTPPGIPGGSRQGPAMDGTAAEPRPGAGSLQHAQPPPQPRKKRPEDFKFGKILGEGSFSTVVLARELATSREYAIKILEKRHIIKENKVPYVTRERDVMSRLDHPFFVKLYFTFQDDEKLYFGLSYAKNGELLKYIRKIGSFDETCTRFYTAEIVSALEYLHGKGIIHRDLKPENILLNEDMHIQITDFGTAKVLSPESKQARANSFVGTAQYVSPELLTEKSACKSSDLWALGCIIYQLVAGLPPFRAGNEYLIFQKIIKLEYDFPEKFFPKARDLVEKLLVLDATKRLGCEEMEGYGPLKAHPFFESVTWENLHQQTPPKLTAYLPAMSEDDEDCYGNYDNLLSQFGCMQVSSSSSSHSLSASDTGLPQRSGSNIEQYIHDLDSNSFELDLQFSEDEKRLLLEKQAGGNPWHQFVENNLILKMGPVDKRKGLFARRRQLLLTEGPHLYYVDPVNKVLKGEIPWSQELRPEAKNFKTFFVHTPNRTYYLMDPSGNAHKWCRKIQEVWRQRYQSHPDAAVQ
Ribosomal protein S6 kinase alpha-1 (Homo sapiens), sequence (Q15418 whole entry, the tested form may be a part): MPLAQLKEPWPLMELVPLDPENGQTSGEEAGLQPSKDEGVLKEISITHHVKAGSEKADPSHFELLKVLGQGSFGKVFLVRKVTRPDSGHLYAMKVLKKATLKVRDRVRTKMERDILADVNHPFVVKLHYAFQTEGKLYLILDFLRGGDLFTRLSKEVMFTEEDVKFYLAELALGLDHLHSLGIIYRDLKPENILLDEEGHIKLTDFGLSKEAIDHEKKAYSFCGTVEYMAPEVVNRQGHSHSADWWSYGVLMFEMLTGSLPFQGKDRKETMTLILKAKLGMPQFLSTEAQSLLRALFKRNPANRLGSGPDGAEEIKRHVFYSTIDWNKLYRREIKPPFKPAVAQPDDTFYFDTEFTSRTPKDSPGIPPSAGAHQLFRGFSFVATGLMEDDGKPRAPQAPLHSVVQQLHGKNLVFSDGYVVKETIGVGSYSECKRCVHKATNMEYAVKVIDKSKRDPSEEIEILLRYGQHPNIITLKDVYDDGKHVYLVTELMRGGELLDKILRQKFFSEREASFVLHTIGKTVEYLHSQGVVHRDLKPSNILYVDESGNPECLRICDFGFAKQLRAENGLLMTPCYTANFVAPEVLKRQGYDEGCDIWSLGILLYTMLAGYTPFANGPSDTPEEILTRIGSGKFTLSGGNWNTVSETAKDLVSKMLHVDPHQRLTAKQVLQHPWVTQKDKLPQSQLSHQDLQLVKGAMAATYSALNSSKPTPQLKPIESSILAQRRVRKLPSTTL

CNc1cc(Oc2cc(C(=O)Nc3cc(N4CCN(C)CC4)cc(C(F)(F)F)c3)ccc2C)ncn1
inhibition [1]: 22.5% | inhibition [2]: 15.9% | inhibition [3]: 13.3%

CCN1CCN(Cc2ccc(NC(=O)c3ccc(C)c(/C=C/c4cnc5[nH]ccc5c4OC)c3)cc2C(F)(F)F)CC1
inhibition [4]: -6.1% | inhibition [5]: -4.9% | inhibition [6]: 66.2% | inhibition [7]: -0.1% | inhibition [8]: 28.5% | residual activity [9]: 100%

CCN1CCN(Cc2ccc(NC(=O)c3ccc(C)c(Oc4ccnc5[nH]ccc45)c3)cc2C(F)(F)F)CC1
inhibition [10]: 50.1% | inhibition [11]: inactive
